E-sel inducer: E-selectin induction in HUVECs, primary screen, imaging, HUVEC, immunofluorescence imaging, single point | normalized: neutral wells 0, TNF-alpha wells 100 | activation, % at 7.58 µM | AID 686992, 2013 | 260,000 compounds, 0.37% hits | P16581;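 active means mean E-selectin-positive cell signal at least 10% of the positive control, reached in at least 60% of replicates, without over 20% cell loss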
Target sequence (P16581 whole entry, looked up): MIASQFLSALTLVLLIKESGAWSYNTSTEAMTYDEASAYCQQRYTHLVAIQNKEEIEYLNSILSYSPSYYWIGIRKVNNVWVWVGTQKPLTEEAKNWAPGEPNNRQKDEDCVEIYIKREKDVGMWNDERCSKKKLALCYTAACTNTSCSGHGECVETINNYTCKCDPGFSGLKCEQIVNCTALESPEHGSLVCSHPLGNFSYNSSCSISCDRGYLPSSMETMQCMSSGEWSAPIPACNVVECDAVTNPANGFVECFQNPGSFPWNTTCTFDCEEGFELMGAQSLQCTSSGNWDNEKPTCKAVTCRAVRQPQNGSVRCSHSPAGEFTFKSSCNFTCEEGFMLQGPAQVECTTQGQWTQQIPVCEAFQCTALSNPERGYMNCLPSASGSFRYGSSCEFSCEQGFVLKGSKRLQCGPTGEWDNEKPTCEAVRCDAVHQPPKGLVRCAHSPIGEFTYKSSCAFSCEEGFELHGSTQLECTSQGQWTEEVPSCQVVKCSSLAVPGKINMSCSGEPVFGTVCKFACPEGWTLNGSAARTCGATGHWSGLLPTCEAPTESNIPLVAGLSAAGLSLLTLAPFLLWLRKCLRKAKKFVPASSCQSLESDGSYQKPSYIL
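Test system – human umbilical vein endothelial cells (HUVEC), E-selectin induction · Input – 3,000 HUVEC seeded per well · Buffer or medium – EGM-2, gelatin · Compound dosing – single-point compound dose · Detection – immunofluorescence imaging · Measure – percent E-selectin-positive cells · Controls – TNF-alpha high, DMSO low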
DENV2 CPE rescue: inhibitors of DENV2 cytopathic effect, primary screen, cell-based, plate reader, single concentration | 350,000 compounds, 1.7% hits | DENV2-infected cells, cytopathic effect rescue | CPE inhibition, % at 9.99 µM; in the data active means CPE inhibition above about 20%, passing the limit was not always enough; tested in BHK-21 cells
INS-1E GSIS act: GLuc luminescence reporter in INS-1E cells, primary screen for activators of glucose-dependent secretion of insulin; 370,000 compounds, 0.61% hits; INS-1E GLuc reporter insulin secretion, 2-3 h; AID 743287, 2014; activation, % at 16.6 µM;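 active means lowest replicate activation of at least 40%, so every replicate reaches that level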
CFTR F508del cor: F508del CFTR correction, initial screen, CFBE line, single point; AID 720511, 2013; activity (quench increase), % at 7.58 µM; 350,000 compounds, 0.36% hits; CFBE cells, YFP halide quenching; stimulated with forskolin plus potentiator P3; % fluorescence drop versus neutral controls;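 active means mean added fluorescence quench of at least 8% versus neutral control, with both replicates also reaching 8%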;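 further: cells transiently co-express mutant CFTR-F508del with the halide-sensitive YFP; corrector assay measuring rescue of mutant channel to the surface after 24 h compound exposure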
ERAP1 inh: human ERAP1 aminopeptidase inhibitors, primary screen, biochemical, single point, plate reader | Endoplasmic reticulum aminopeptidase 1 (Homo sapiens), Q9NZ08 | recombinant ERAP1, Leu-AMC fluorescence, 60 min | inhibition, % at 10.7 µM | 340,000 compounds, 0.15% hits | AID 652197, 2013;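 active means mean replicate inhibition of at least 30%, or all replicates individually reaching that 30% level; inactive means mean below 30% and not every replicate reaching it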
miR-122 sensor: miR-122 Renilla sensor signal increase in Huh7, primary screen, miR-122 inhibitor project, cell-based, single point, plate reader; 340,000 compounds, 0.3% hits; Huh7 miR-122 Renilla luciferase sensor, 48 h; neutral wells = 0, positive control = 100; AID 602342, 2012; activation (reporter increase), % at 12.5 µM;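 active means mean replicate activation score at least 90 and every replicate individually at or above 90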;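 further: higher luciferase means less miR-122 activity so hits act as miR-122 inhibitors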
Numbers stand for hits; i = inactive; nt = no result given. A selection: hits, their analogues and other compounds. The true share with any hit is near 2.6%.

SMILES	E-sel inducer	DENV2 CPE rescue	INS-1E GSIS act	CFTR F508del cor	ERAP1 inh	miR-122 sensor
CCOC(=O)c1c(-c2ccccc2)csc1NC(=O)CCN1C(=O)c2ccccc2C1=O	i	i	i	i	i	i
COc1ccc(S(=O)(=O)Nc2cccc3c2O[C@H](CN(C)C(=O)Nc2cccc4ccccc24)[C@@H](C)CN([C@H](C)CO)C3=O)cc1	28	nt	i	i	nt	i
CC=Cc1ccc2n(c1=O)C[C@H]1[C@H](CO)[C@@H](C(=O)NCCC)[C@@H]2N1C(=O)c1ccccc1 (mixture of isomers)	i	i	i	i	i	i
C[C@H](CO)N1C[C@H](C)[C@@H](CN(C)C(=O)CN(C)C)Oc2cc(Br)ccc2S1(=O)=O	i	33.1	i	i	i	i
COc1cccc(C(=O)Nc2ccc3c(c2)C(=O)N(C)C[C@@H](OC)[C@H](C)CN[C@@H](C)CO3)c1	i	i	i	i	i	nt
Cc1cc(=O)nc2c3ccccc3n(C(C)C(=O)NCCN3CCOCC3)n12 (stereo unspecified)	nt	35	i	i	i	i
N/C(=N\OC(=O)Nc1ccccc1)c1ncc([N+](=O)[O-])s1	i	33.2	i	i	i	nt
CN1C(=O)c2cc(NS(=O)(=O)c3ccc(Cl)cc3)ccc2OC[C@@H]2O[C@@H](CC(=O)N3CCc4ccccc4C3)CC[C@@H]21	i	i	i	i	i	i
C[C@H](CO)N1C[C@H](C)[C@H](CN(C)Cc2ccccc2)OCCCC[C@H](C)Oc2ccc(NC(=O)NC3CCCCC3)cc2C1=O	i	29.2	i	i	i	i
CCCC(=O)Nc1ccc2c(c1)C(=O)N(C)C[C@@H](OC)[C@H](C)CN(C(=O)c1ccccc1F)[C@@H](C)CO2	i	44	i	i	i	i
Cc1ccc(S(=O)(=O)NCC[C@H]2CC[C@H](NC(=O)Nc3cccc(F)c3)[C@H](CO)O2)cc1	i	i	i	i	i	nt
O=C(/C=C/c1ccco1)Nc1ccc(-c2nc3ccccc3[nH]2)cc1	i	nt	i	nt	nt	101
C[C@@H]1CCCCO[C@@H](CN(C)C(=O)Nc2ccc(C(F)(F)F)cc2)[C@@H](C)CN([C@H](C)CO)C(=O)c2cc(NC(=O)Nc3ccc(F)cc3)ccc2O1	i	i	i	i	i	nt
Cc1noc(C)c1S(=O)(=O)Nc1ccc2c(c1)C(=O)N([C@@H](C)CO)C[C@H](C)[C@@H](CN(C)C(=O)NC(C)C)O2	i	i	i	i	i	i
COc1ccc(N2CCN(Cc3nc4c(c(=O)[nH]c(=O)n4C)n3CCCc3ccccc3)CC2)cc1	nt	nt	i	nt	nt	i
CNC(=O)C1(C)C=CC2(CCCCC2)N1C(=O)OC (stereo unspecified)	i	22	i	i	nt	i
CCCNC(=O)C[C@@H]1C[C@@H]2c3cc(NC(=O)NC4CCCCC4)ccc3O[C@@H]2[C@@H](CO)O1	i	i	i	i	i	i
CC(C)Nc1nc(NC(N)=S)nc(NC(C)C)n1	i	nt	81.9	nt	nt	nt
COC(=O)C1=C(C)NC2=C(C(=O)CC(c3cccs3)C2)C1c1ccsc1 (stereo unspecified)	nt	nt	nt	nt	nt	i
CC1CCN(c2ccc3c(c2)S(=O)(=O)c2cccc(C(=O)NC4CCCCC4)c2C3=O)CC1	i	34	i	i	nt	nt
COc1ccc(-c2csc(C(NC(C)=O)c3cccc(F)c3)n2)cc1 (stereo unspecified)	i	i	i	i	i	i
CCCC(=O)N1CC2(C1)CN(C(=O)Nc1c(C)noc1C)[C@@H](CO)c1c2c2ccc(OC)cc2n1C	i	i	i	i	nt	nt
O=C(c1cc(-c2cccs2)on1)N1CCCc2ccccc21	i	85.2	nt	i	i	i
Cc1ccc(S(=O)(=O)c2ccc(C)cc2)cc1	nt	nt	i	i	i	i
Cc1ccccc1-c1ccc([C@@H]2[C@H]3CN(C(=O)Nc4ccccc4)CCCCN3[C@H]2CO)cc1	i	61	i	i	i	i
SMILES	E-sel inducer	DENV2 CPE rescue	INS-1E GSIS act	CFTR F508del cor	ERAP1 inh	miR-122 sensor
CC(C)C(=O)Nc1ccc2c(c1)C(=O)N(C)[C@@H]1CC[C@H](CC(=O)O)O[C@@H]1CO2	i	i	i	i	i	i
CC(NC(=O)c1c(N)[nH]c(C(=O)c2ccc(Cl)cc2)c1-c1ccc(Br)cc1)c1cccc2ccccc12 (stereo unspecified)	i	38.8	i	i	i	nt
COCC#Cc1ccc2c(c1)O[C@@H](CN(C)S(=O)(=O)c1cccc(F)c1)[C@H](C)CN([C@@H](C)CO)S2(=O)=O	i	i	i	i	i	i
O=C(C[C@H]1C=C[C@@H](NC(=O)Cc2cccnc2)[C@@H](CO)O1)Nc1ccccc1	i	i	i	i	i	nt
CN(Cc1cccs1)C(=O)c1cccc(S(=O)(=O)N2CCCCCC2)c1	i	i	i	31.2	i	nt
C[C@H](CO)N1C[C@H](C)[C@H](CN(C)S(=O)(=O)c2ccccc2)Oc2ccc(NS(=O)(=O)c3cccs3)cc2CC1=O	i	i	i	i	i	i
Cc1ccc(S(=O)(=O)c2cccc(S(=O)(=O)N3CCOCC3)c2)cc1S(=O)(=O)N1CCOCC1	nt	nt	i	nt	nt	i
CCOc1ccc(C(=O)NCC(=O)N2CCN(Cc3ccccc3)CC2)cc1	i	i	i	10.0	i	i
O=C(CSc1ccc(-c2ccccn2)nn1)c1ccc(F)cc1	i	i	i	i	nt	i
